# Compound activity deposited in PubChem BioAssay by The Scripps Research Institute Molecular Screening Center.
# pPAFAH FP inh: inhibitors of human plasma PAF acetylhydrolase (pPAFAH). Q13093. recombinant pPAFAH, FP-rhodamine probe fluorescence polarization. inhibition, % at 3.39 µM. actives 1.5% (n = 330,000). AID 463082;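 active = inhibition above the mean inhibition across the screen plus 3 SD, cut at about 25% in these data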;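 also: inhibitors block binding of the rhodamine activity-based probe so polarization drops; 0% = enzyme with DMSO and 100% = wells lacking pPAFAH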
# Target sequence (Q13093 whole entry, looked up): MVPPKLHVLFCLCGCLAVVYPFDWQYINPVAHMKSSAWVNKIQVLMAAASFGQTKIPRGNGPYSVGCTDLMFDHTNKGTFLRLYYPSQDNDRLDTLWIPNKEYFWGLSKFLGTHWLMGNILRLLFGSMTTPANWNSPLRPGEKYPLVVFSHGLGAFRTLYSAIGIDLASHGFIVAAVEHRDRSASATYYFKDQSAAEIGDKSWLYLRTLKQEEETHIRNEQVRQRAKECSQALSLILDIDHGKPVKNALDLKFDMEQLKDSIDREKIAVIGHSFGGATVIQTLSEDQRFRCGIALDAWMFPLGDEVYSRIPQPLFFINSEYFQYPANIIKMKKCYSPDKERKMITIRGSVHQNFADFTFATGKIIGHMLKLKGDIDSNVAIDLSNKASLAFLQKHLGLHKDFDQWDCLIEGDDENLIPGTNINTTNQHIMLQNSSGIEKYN
# PAFAH2 FP inh: PAFAH2 (human) inhibition. recombinant PAFAH2, FP-rhodamine activity probe, fluorescence polarization. inhibition, % at 3.39 µM. actives 0.99% (n = 340,000). Q99487;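 active = inhibition above the mean over all tested compounds plus 3 SD, cut at about 30% in these data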;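 also: inhibitors block probe labeling of enzyme so polarization drops; 0% = enzyme with DMSO and 100% = wells lacking PAFAH2 protein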
# PAFAH1B2 FP inh: inhibitors of human PAFAH1B2. P68402. recombinant PAFAH1B2, FP-rhodamine activity probe, fluorescence polarization. inhibition, % at 3.39 µM. actives 1.2% (n = 340,000);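 active = inhibition above the mean of all tested compounds plus 3 SD, cut at about 24% in these data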;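 also: 0% = enzyme with DMSO and 100% = wells lacking PAFAH1B2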
# ABHD4 inh: inhibits mouse alpha/beta hydrolase domain 4 | Q8VD66 | purified mABHD4, FP-Rh probe fluorescence polarization | inhibition, % at 8.92 µM | actives 0.54% (n = 370,000);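 active = inhibition exceeding the mean over every tested compound plus 3 SD, cut at about 30% in these data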;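 also: 0% = plate median of compound wells and 100% = S159A mutant with DMSO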
#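 Material: mouse ABHD4 enzyme, wild type; Benchmarks: S159A mutant high control, sample median low control; Buffer or medium: HEPES pH 7.0, NaCl, Pluronic buffer; Signal: fluorescence polarization; Read-out: percent inhibition of probe binding, normalized to plate controls; Timing: pre-incubation 45 min, probe exposure 60 min, at 25 °C; Dosing: 8.92 µM, single dose.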
# PAFAH1B3 FP inh: inhibitors of human PAFAH1B3; actives 0.28% (n = 340,000); recombinant PAFAH1B3, FP-rhodamine probe, fluorescence polarization; inhibition, % at 3.39 µM;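 active = inhibition above the screen-wide average of all tested compounds plus 3 SD, cut at about 25% in these data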;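 also: 0% = enzyme with DMSO only and 100% = wells lacking PAFAH1B3 protein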
# HTRA1 inh: HTRA1 (human) protease inhibition. Q92743. recombinant HTRA1, FP-rhodamine activity-based probe, fluorescence polarization. inhibition, % at 5.96 µM. actives 0.5% (n = 340,000). AID 504803; in the data active = inhibition above about 36%;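 also: 0% = enzyme with DMSO and 100% = wells lacking enzyme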
# An asterisk follows results filed as active; nt = no result shown. Only some compounds are listed: those with a hit (about 2.8% of all), similar ones and a draw of the others.
SMILES,pPAFAH FP inh,PAFAH2 FP inh,PAFAH1B2 FP inh,ABHD4 inh,PAFAH1B3 FP inh,HTRA1 inh
O=C(NC(=S)NCc1ccccc1Cl)c1cccs1,27*,-1,-6,-20,0,-35
O=C(CCN1C(=O)/C(=C/c2ccccc2)SC1=S)N[C@@H](CO)Cc1ccccc1,1,-5,43*,-9,3,-17
COc1ccccc1-c1cc(-c2ccc(O)cc2)nc(N)c1C#N,30*,33*,6,-13,3,-31
CCCCNC(=O)C[C@@H]1C(=O)N(CCc2ccc(Cl)cc2)C2=CCCCC[C@]21C(=O)OC,nt,nt,nt,-5,nt,nt
O=C(COC(=O)c1ccccc1NC(=O)c1ccco1)Nc1ncc(Cl)cc1Cl,6,8,-4,-13,0,-31
COc1ccc(CNS(=O)(=O)/C=C/c2cc(C)ccc2CNC(=O)OC(C)(C)C)cc1,nt,nt,nt,-1,nt,nt
COc1ccc(NS(=O)(=O)c2ccc(NC(=O)C3CCCO3)cc2)cc1 (configuration not stated),26*,-6,2,-2,-1,-3
O=C(CNS(=O)(=O)c1ccc(Cl)s1)N1CCN(c2ccccn2)CC1,nt,nt,nt,0,nt,nt
COC(=O)c1cc(C2(c3c[nH]c4ccccc34)CCN(C(=O)OC(C)(C)C)CC2)n2ccccc12,nt,nt,nt,-30,nt,nt
Cc1[nH]c2ccccc2c1CC(=O)Nc1ccc(N(C)c2cccnc2)c(-c2cccc(Cl)c2)c1,nt,nt,nt,30*,nt,nt
CC(=O)N1c2ccccc2C(=O)NCC1C(=O)NC(C)(C)C (configuration not stated),nt,nt,nt,-7,nt,nt
Cc1ccc(NC(=O)c2cc(-c3ccco3)nc3ccccc23)cc1S(=O)(=O)N1CCOCC1,27*,-8,-6,4,0,-1
Cc1ccc(N2CCN(c3ncccc3[N+](=O)[O-])CC2)c(C)c1,9,1,0,-3,12,-6
CC(C)(C)C1CCC(=O)C(C2(O)C(=O)Nc3ccccc32)C1 (configuration not stated),5,0,27*,-7,10,4
CC1CC(=O)c2c(cc3c(-c4c(O)cc(O)c5c(O)c6c(cc45)OC(C)CC6=O)c(O)cc(O)c3c2O)O1 (configuration not stated),80*,62*,53*,nt,76*,78*
Oc1ccccc1/C=N/Nc1nc2ccccc2o1,3,29,9,15,9,13
CC1(C(=O)OCC(=O)Nc2ccccc2Cl)CC1(Cl)Cl (configuration not stated),6,1,1,4,8,3
O=C(NCC(c1ccccc1)c1ccccc1)[C@H](Cc1ccccc1)NC1(C(=O)NC2CCCCC2)CCCCCC1,nt,nt,nt,5,nt,nt
Oc1ccc2c(c1)C1CCCC1(N1CCOCC1)O2 (configuration not stated),19,5,5,34*,14,-5
Cc1ccc(C)c(N2CCN(C(=O)c3ccc(Cn4c(=S)[nH]c5ccc(N6CCOCC6)cc5c4=O)cc3)CC2)c1,27*,4,-4,11,2,1
COc1ccc(S(=O)(=O)Nc2ccc3c(c2)C(=O)N([C@H](C)CO)C[C@H](C)[C@@H](CN(C)S(=O)(=O)c2ccccc2)O3)cc1,9,-3,40*,2,10,-6
CN1C(=O)c2cc(NC(=O)Cc3cccs3)ccc2OC[C@@H]2O[C@@H](CC(=O)N[C@H]3CCN(Cc4ccccc4)C3)CC[C@@H]21,nt,nt,nt,7,nt,nt
O=c1[nH]c(CSc2nc3ccccc3s2)nc2ccccc12,-1,-1,31*,-8,3,-9
O=C(COc1c(Br)cc(Br)c2cccnc12)Nc1ccccc1F,30*,4,2,14,11,27
CSc1nc2ccc(NS(=O)(=O)c3ccc(CNC(C)=O)cc3)cc2s1,32*,-2,-3,0,0,1
SMILES,pPAFAH FP inh,PAFAH2 FP inh,PAFAH1B2 FP inh,ABHD4 inh,PAFAH1B3 FP inh,HTRA1 inh
Cc1ccc(NC(=O)/C(C#N)=C(\N)C(Cl)(Cl)Cl)nc1,6,41*,45*,nt,43*,3
CCOC(=O)N1CCc2c(sc(NC(=O)c3ccc(Cl)s3)c2C(N)=O)C1,25*,nt,nt,nt,nt,nt
O=C(Cn1cc(SCc2ccc(Cl)cc2)c2ccccc21)N1CCOCC1,7,-1,25*,-12,0,-2
C#CCOCCOCCOCCNc1nc(N2CCOCC2)nc(N2CCN(C(=O)[C@H](CCC(=O)O)n3cc(C(N)CO)nn3)CC2)n1 (some centres not stated),nt,nt,nt,-1,nt,nt
COc1ccccc1NC(=O)c1ccc(NC(=O)COC(=O)C2CC2C)cc1 (configuration not stated),34*,43*,1,-11,3,-13
CCOCC(=O)OCC(=O)Nc1cc(OC)c([N+](=O)[O-])cc1C,3,8,2,-6,12,-1
COC(=O)[C@]12C[C@H](CC(=O)N3CCSCC3)C(=O)N(Cc3ccc(Cl)cc3Cl)C1=C[C@H](C1CCCC1)O[C@@H]2C,nt,nt,nt,-4,nt,nt
N#Cc1cccc(NC(=O)OCCCN2CCC3(CCCCC3)C2=O)c1,nt,nt,nt,-3,nt,nt
Nn1c(-c2ccco2)n[nH]c1=S,0,-2,-3,-3,6,-2
N#Cc1c(SCC(=O)Nc2ccccc2C(F)(F)F)sc2c(O)cc(=O)[nH]c12,27*,7,6,-28,9,-21
CC(C)c1ccc(OC[C@@H](O)CN2CCC(C(O)(c3ccccc3)c3ccccc3)CC2)cc1,nt,nt,nt,10,nt,nt
O=C(CN1c2cccc3cccc(c23)S1(=O)=O)NC1CCCCC1,30*,7,6,-3,0,2
CN(CC(=O)Nc1ccccc1Cl)C(=O)COC(=O)c1cccs1,-2,1,2,1,10,0
COc1ccc2cc(C(=O)NCc3ccccc3)c(=Nc3ccc(C(=O)O)cc3)oc2c1,1,25,3,2,7,-4
COC(=O)C1CCCN(C(=O)C(Cc2ccc3c(c2)OCO3)NC(C)=O)C1 (configuration not stated),nt,nt,nt,-2,nt,nt
O=C(Nc1cccc(Br)c1)OC1CC2CC1[C@H]1CCCCN1[C@H]2Cc1ccccc1 (some centres not stated),nt,nt,nt,-3,nt,nt
Cc1ccc(NS(=O)(=O)c2ccc3[nH]c(=O)sc3c2)cc1,29*,-1,22,-9,-4,-7
CC(C)NC(=O)N[C@@H]1C[C@@H]2O[C@H](CO)CC[C@@H]2O[C@@H]1CCc1ccc(-c2ccccc2F)cc1,nt,nt,nt,2,nt,nt
Cc1ccc(C(=O)N/N=C/c2ccc([N+](=O)[O-])s2)cc1,6,11,1,7,7,18
S=c1[nH]cnc2sc(-c3ccccc3)cc12,2,1,46*,-8,-6,-3
CCc1nnc(NC(=O)C23CC4CC(CC(C4)C2)C3)s1,5,9,30*,5,6,-8
